# Compounds with a hit are over-represented: about 3.5% of the library has one in this group of screens.
# MrgX1 antag: blocks BAM8-22 activation of human MrgX1 receptor. MRGX1-HEK293 calcium flux, Fluo-4, BAM8-22 antagonism; hits give low values. B-score at 10 µM. actives 1.3% (n = 310,000). AID 588676;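 active = calcium-response B-score plate-corrected more than 3 library SD below zero, starting fluorescence within 5 deviations, no agonist response on first addition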;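 note: peak minus trough fluorescence over baseline after final BAM8-22 challenge near maximal dose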
# Target sequence (Q96LB2 whole entry, looked up): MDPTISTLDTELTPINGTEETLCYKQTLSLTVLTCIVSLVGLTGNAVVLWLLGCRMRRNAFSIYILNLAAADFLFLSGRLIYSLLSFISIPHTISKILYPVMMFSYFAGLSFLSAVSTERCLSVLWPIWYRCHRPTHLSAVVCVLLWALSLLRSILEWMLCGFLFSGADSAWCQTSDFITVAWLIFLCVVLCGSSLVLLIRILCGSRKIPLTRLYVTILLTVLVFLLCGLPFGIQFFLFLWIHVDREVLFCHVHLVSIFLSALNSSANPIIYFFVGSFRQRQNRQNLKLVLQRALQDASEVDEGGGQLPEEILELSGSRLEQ
# MrgX1 allo act: human MrgX1 positive allosteric modulation, primary screen; Q96LB2; MrgX1-HEK293, Fluo-4 calcium flux, FDSS; hits give high values; B-score at 10 µM; actives 0.63% (n = 310,000); AID 588675;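 active = plate-corrected calcium response at least 3 library SD above typical, normal starting fluorescence, not activating the receptor alone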;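 note: compound read alongside a low EC10 to EC30 dose of BAM8-22 agonist; peak minus trough fluorescence over baseline measured at the second addition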
# MrgX1 ag: activates human MrgX1 receptor signaling. actives 0.44% (n = 310,000). MrgX1-HEK293 cells, Fluo-4 calcium fluorescence, agonist mode; hits give high values. AID 588627. B-score at 10 µM;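 active = calcium response B-score plate-corrected fluorescence ratio at least 3 library SD, with starting fluorescence B-score inside 5 SD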
#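 Test system: HEK293 cells stably expressing human MrgX1 receptor; Input: fifteen thousand cells per well; Dosing: compound delivered in addition one of three; Schedule: overnight seeding, then 1 h dark dye loading; Technique: Fluo-4 NW calcium fluorescence; Measure: B-scored fluorescence response ratio; Controls: positive and negative controls per plate.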
# RGS4 pot: RGS4 potentiation or activation; HEK293 M3R/inducible RGS4, carbachol calcium flux Fluo4; hits give low values; B-score at 10 µM; actives 0.92% (n = 310,000); AID 463111;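 active = B-score of the integrated calcium signal more than 4 SD below the library mean, with starting fluorescence not abnormally high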;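 note: negative B-score means reduced calcium response which marks RGS4 activation or potentiation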
#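 Test system: HEK293 cells with stable M3R and inducible RGS4; also added: carbachol at ECmax as muscarinic agonist stimulus; schedule: dye loading 30 min 37 °C, buffer rest 30 min RT; technique: kinetic calcium fluorescence imaging with Fluo4-AM dye, 2 µM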
# RGS4 block: human RGS4 inhibition | HEK293 M3R/RGS4 inducible, Fluo-4 calcium flux; hits give high values; triggered by carbachol at its EC20 | B-score at 10 µM | actives 0.45% (n = 310,000) | AID 463165;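 active = B-score, a plate-corrected calcium signal, over three deviations above library mean, with baseline fluorescence within five deviations of library mean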;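 note: RGS4 expression induced by doxycycline in cells with stable M3 receptor; B-score is computed from the integrated fluorescence ratio over baseline after carbachol; higher B-score means a larger calcium signal and so more RGS4 inhibition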
# Target sequence (P49798 whole entry, looked up): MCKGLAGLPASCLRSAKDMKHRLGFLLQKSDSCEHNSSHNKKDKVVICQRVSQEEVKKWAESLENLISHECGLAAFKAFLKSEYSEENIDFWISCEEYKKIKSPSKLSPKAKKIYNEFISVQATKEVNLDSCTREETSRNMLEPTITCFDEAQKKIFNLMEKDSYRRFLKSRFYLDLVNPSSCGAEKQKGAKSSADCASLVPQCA
# A number is an active result; i = inactive; nt = no result shown.
SMILES,MrgX1 antag,MrgX1 allo act,MrgX1 ag,RGS4 pot,RGS4 block
O=C(/C=C/c1ccccc1)Nc1cccnc1,i,i,i,i,i
CCOC(=O)c1nc(S(C)(=O)=O)ncc1N1CCOCC1,i,i,i,i,i
COc1ccc(NC(=O)N2CCCc3ccccc32)cc1,i,i,i,i,i
Oc1oc(-c2ccccc2)nc1C=Nc1cccc2ccccc12,i,i,i,-7.15,i
COC(=O)c1c(C)c(OC(=O)c2c(C)cc(O)c(C=O)c2O)cc(C)c1O,i,i,i,i,i
CC(=O)Nc1cccc(NC(=O)CSc2ncc(C(=O)Nc3ccccc3)c(=O)n2C)c1,i,i,i,i,5.76
O=C(O)c1ccc2c(c1)C(=O)N(N1C(=O)c3ccccc3C1=O)C2=O,i,i,i,i,i
COCCCNC(=S)N(Cc1cccnc1)Cc1ccc(OC)c(OC)c1,i,i,i,i,i
CN1C(C(=O)NCc2cccc(C(F)(F)F)c2)CC2Cn3c(nc4cc5ccccc5cc43)C21 (configuration not stated),i,i,i,i,i
Cc1c(Cl)c([N+](=O)[O-])nn1CCCC(=O)Nc1c(C)n(C)n(-c2ccccc2)c1=O,i,i,i,-7.3,i
O=[N+]([O-])c1ccc(-c2nc(-c3cccs3)c(-c3cccs3)[nH]2)cc1,i,i,i,-8.9,i
O=C(C[n+]1cccc(Br)c1)c1ccc(-c2ccccc2)cc1,i,i,i,-7,i
OC(CC#CCN1CCCCC1)(c1ccccc1)c1ccccc1,i,i,i,-7.5,i
Cc1nn(-c2ccccc2)c(Cl)c1/C=N/NC(=O)c1ccc(NS(=O)(=O)c2cccs2)cc1,i,11,i,i,i
O=[N+]([O-])c1ccc(/C=C/C2=NN(c3ccccc3)C(c3ccco3)C2)cc1 (configuration not stated),i,9.7,i,nt,nt
Cc1ccc(F)cc1CNC(=O)C1CCC(=O)N(C2CC2)C1 (configuration not stated),i,i,i,i,i
O=C1C=CC(=O)N1c1cccc(-c2ccccc2)c1,i,i,i,-9.46,i
O=C(COc1cc(Cl)c(Cl)cc1Cl)Nc1ccc([N+](=O)[O-])cc1Cl,i,i,i,i,i
CCn1nnnc1SCC(=O)c1cccc(OC)c1,i,i,i,i,i
Cc1cc(/C=C2/C(=N)N3C(=NC2=O)SN=C3S(C)(=O)=O)c(C)n1-c1ccc(F)cc1,i,18,i,i,i
COc1ccc(/C=N\NC(=O)c2cc3c(ccc4ccccc43)o2)cc1O,i,i,i,-7.2,i
COC(=O)CNc1cc(S(=O)(=O)N2CCCCC2)ccc1Oc1ccc(C(=O)OC)cc1,i,i,i,i,i
CC(C)CS(=O)(=O)C1=NSC2=NC(=O)/C(=C\c3ccc(OC(=O)c4ccco4)cc3)C(=N)N21,i,15,i,i,i
COc1cc(/C=N/n2nnnc2N)cc(Cl)c1OC,i,i,i,i,i
Cc1ccc(-c2cc(C(=O)Nc3ccccn3)c3ccccc3n2)o1,-5.13,i,i,i,i
SMILES,MrgX1 antag,MrgX1 allo act,MrgX1 ag,RGS4 pot,RGS4 block
CCOC(=O)CCc1c(C(=O)OCC)[nH]c(CC)c1C(=O)OCc1ccccc1,i,i,i,-7.5,i
O=C(Nc1ccc(Br)c2ccccc12)c1ccc2ccccc2c1O,i,i,i,-7.5,i
CC(C)(C)c1cc(C2=CSC3=NCCN23)cc(C(C)(C)C)c1O,i,i,i,-8.1,i
C#CCOCCOCCOCCNc1nc(N2CCN(C(=O)[C@H](C)n3cc(CCCN=C(N)N)nn3)CC2)nc(N2CCN(C(=O)[C@H](C)n3cc(CCCN=C(N)N)nn3)CC2)n1,i,8.39,i,i,i
COc1ccccc1CN=Cc1[nH]c2ccc(Br)c(Cl)c2c1O,i,i,i,i,i
CC1CCCC(C)N1CC(O)COc1c(F)cc(Br)cc1F (configuration not stated),i,i,i,i,i
C/C(=C\C(=O)c1ccc(Br)cc1)Nc1ccc(Cl)cc1,i,i,i,-7.2,i
CCOc1ccc(C(=O)n2cc(C(=O)OC)c3ccccc32)cc1OCC,i,i,i,i,i
CCOC(=O)c1ccccc1NC(=O)c1ccc(N(C)S(C)(=O)=O)cc1,i,i,i,i,i
CCOC(=O)N1CCc2c(sc(NC(=O)CN(CC)CC)c2C#N)C1,i,i,i,i,i
COc1cc(OC)cc(C(=O)NCC(=O)OCC(=O)C(C)(C)C)c1,i,i,i,i,i
CCc1ccc(NC(=O)C(C)OC(=O)CC(NC(C)=O)c2ccccc2)cc1 (configuration not stated),i,i,i,i,i
CCCCc1cc(=O)oc2cc(C)cc(OC(C)C(=O)NC(Cc3c[nH]c4ccc(O)cc34)C(=O)O)c12 (configuration not stated),i,i,i,i,i
O=C(Nc1cc2c3c(c1)C1CCCC1CN3CC1CCCC21)c1ccccc1 (configuration not stated),-13,i,i,-9.8,i
CCCCCCCCCCOC(=O)C[N+](C)(C)C/C=C(/C)Cl,-5.3,i,i,i,i
O=C1C(C2=NC(c3ccccn3)C3C(=O)N(c4ccccc4)C(=O)C23)=C(O)c2ccccc21 (configuration not stated),i,i,i,i,i
CCOC(=O)C(C(=O)OCC)c1cc(Br)c2noc3c2c1C(=O)c1ccccc1-3,i,i,i,i,i
COc1ccc(-n2nc3c(N4CCC(C(=O)N5CCC(C)CC5)CC4)nnc(C)c3c2C)cc1,i,i,i,-7,i
O=C(CN1CCCCC1)Nc1ccccc1-c1ccccc1,i,i,i,-10,i
O=C(Nc1cccc(C(F)(F)F)c1)c1ccc2nc(-c3ccco3)c(-c3ccco3)nc2c1,-5.6,i,i,i,i
CC1(C(=O)OCC(=O)NNC(=O)COc2ccc(Cl)cc2)CC1(Cl)Cl (configuration not stated),i,i,i,i,i
CCCCCCCCCCCCOC(=O)C[N+](C)(C)C,i,i,i,-8.9,i
CCC(C)(C)NC(=O)CN(C(=O)CNS(=O)(=O)c1ccc(F)cc1)c1ccc2c(c1)OCCO2,i,i,i,i,i
COc1ccc(NC(=O)Nc2c(C)n(C)n(-c3ccccc3)c2=O)c(OC)c1,i,i,i,i,i
Cc1nn(C(C)C(=O)NC(C)CCc2ccccc2)c(=O)c2cc3occc3n12 (configuration not stated),-7.6,i,i,i,i
COC(=O)c1sc(-c2ccc(Cl)cc2)cc1NC(=O)CSCC(=O)O,i,i,i,i,i
O=C(C1CCC(CNc2c(N3CCCCC3)c(=O)c2=O)CC1)N1CCN(c2ccccn2)CC1 (configuration not stated),i,i,i,i,i
COc1ccc(NS(=O)(=O)c2ccc(O)c(NC(=O)c3ccc(S(=O)(=O)N4CCCCCC4)cc3)c2)cc1,i,i,i,-7.8,i
O=C(CSCc1ccccc1)N1CCN(c2ccc(F)cc2)CC1,i,i,i,i,i
